In ChEMBL document CHEMBL1145339, “N1-Benzoyl-N2-[1-(1-naphthyl)ethyl]-trans-1,2-diaminocyclohexanes: Development of 4-chlorophenylcarboxamide (calhex 231) as a new calcium sensing receptor ligand demonstrating potent calcilytic activity” (J Med Chem, 2006):
The source made the active and inactive calls. The rule behind the calls is not given here.

Tests used:
Type in all cases: functional, cell-based
[1] = biological target: T1, Extracellular calcium-sensing receptor (Rattus norvegicus) (UniProt P48442); assay: Activity at rat CaSR in CHO cells assessed as inhibition of calcium ion-induced [3H]inositol phosphate accumulation at 1 uM
T1 sequence (whole entry): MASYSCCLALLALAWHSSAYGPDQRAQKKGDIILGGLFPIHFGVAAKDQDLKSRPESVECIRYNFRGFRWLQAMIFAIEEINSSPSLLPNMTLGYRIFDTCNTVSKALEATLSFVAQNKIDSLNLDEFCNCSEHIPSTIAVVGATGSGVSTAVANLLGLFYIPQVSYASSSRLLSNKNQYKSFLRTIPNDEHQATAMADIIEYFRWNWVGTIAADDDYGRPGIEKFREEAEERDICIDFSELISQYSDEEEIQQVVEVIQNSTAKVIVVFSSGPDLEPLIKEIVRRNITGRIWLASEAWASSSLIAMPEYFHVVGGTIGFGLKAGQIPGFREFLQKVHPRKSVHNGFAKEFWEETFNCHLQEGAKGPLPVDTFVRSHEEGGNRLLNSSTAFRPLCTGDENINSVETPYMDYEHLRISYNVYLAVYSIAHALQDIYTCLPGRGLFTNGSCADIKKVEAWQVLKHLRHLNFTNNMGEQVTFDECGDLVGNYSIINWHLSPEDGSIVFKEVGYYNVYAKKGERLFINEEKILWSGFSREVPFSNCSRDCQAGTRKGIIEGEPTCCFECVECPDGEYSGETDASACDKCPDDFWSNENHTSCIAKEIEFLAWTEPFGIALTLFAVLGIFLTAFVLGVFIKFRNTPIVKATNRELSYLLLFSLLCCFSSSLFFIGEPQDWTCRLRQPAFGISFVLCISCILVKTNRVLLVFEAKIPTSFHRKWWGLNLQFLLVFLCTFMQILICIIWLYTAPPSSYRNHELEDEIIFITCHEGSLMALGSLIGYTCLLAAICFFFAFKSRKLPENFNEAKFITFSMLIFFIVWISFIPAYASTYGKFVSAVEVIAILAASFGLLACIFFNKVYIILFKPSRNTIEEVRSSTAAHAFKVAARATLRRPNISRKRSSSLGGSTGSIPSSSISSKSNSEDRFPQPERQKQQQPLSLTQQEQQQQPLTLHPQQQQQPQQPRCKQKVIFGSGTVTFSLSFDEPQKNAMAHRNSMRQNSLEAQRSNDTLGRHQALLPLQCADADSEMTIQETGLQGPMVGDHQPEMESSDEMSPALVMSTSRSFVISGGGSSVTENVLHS
Summary of the method: (§1)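 CHO cells stably transfected with rat CaSR, grown in basal Ham's F-12 (0.3 mM Ca2+, 0.6 mM Mg2+). Overnight labelling with myo-[3H]inositol (0.5 µCi/mL). Cells washed, then 15 min at 37°C in basal medium with 10 mM LiCl, then 30 min at 37°C with 9 mM Ca2+ plus compound (10 mM ethanol stock diluted in medium). Reaction stopped with HClO4; [3H]IP isolated by ion exchange.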

[2] = biological target: T2, Extracellular calcium-sensing receptor (Rattus norvegicus, UniProt P48442); assay: Activity at rat CaSR in CHO cells assessed as inhibition of calcium ion-induced [3H]inositol phosphate accumulation; summary of the method: as §1
T2 sequence (P48442 whole entry): T1 sequence (whole entry)

[3] = biological target: T1, Extracellular calcium-sensing receptor (Rattus norvegicus); assay: Activity at rat CaSR in CHO cells assessed as inhibition of calcium ion-induced [3H]inositol phosphate accumulation at 10 uM; summary of the method: as §1

SMILES | inhibition [1] [%] | IC50 [2] [µM] | inhibition [3]
CC(C)(Cc1ccc2ccccc2c1)NC[C@@H](O)COc1cccc(Cl)c1C#N | 77 | 0.46 | 87%
C[C@@H](N[C@H]1CCCC[C@@H]1NC(=O)c1ccc(OC(F)(F)F)cc1)c1cccc2ccccc12 | – | 0.25 | 100%
C[C@@H](N[C@H]1CCCC[C@@H]1NS(=O)(=O)c1ccc(OC(F)(F)F)cc1)c1cccc2ccccc12 | – | 2.6 | 90%
C[C@@H](N[C@@H]1CCCC[C@H]1NC(=O)c1ccc(OC(F)(F)F)cc1)c1cccc2ccccc12 | – | 1.7 | 95%
COc1ccc(S(=O)(=O)N[C@@H]2CCCC[C@H]2NC(C)c2cccc3ccccc23)cc1 (some centres undefined) | 12 | 8 | 62%
CC(N[C@@H]1CCCC[C@H]1NS(=O)(=O)c1ccc(C(F)(F)F)cc1)c1cccc2ccccc12 (some centres undefined) | – | – | 75%
CC(N[C@@H]1CCCC[C@H]1NS(=O)(=O)c1ccc(Cl)cc1)c1cccc2ccccc12 (some centres undefined) | – | – | 73%
C[C@@H](N[C@@H]1CCCC[C@H]1NS(=O)(=O)c1ccc(OC(F)(F)F)cc1)c1cccc2ccccc12 | – | – | 32%
C[C@H](N[C@@H]1CCCC[C@H]1NC(=O)c1ccc(OC(F)(F)F)cc1)c1cccc2ccccc12 | – | – | 22%
C[C@H](N[C@@H]1CCCC[C@H]1NS(=O)(=O)c1ccc(OC(F)(F)F)cc1)c1cccc2ccccc12 | – | – | inactive
C[C@H](N[C@H]1CCCC[C@@H]1NC(=O)c1ccc(OC(F)(F)F)cc1)c1cccc2ccccc12 | – | – | inactive
C[C@H](N[C@H]1CCCC[C@@H]1NS(=O)(=O)c1ccc(OC(F)(F)F)cc1)c1cccc2ccccc12 | – | – | 20%
CC(N[C@@H]1CCCC[C@H]1NS(=O)(=O)c1ccc(OC(F)(F)F)cc1)c1cccc2ccccc12 (relative stereo) | 8 | 5.4 | 78%
CC(N[C@@H]1CCCC[C@H]1NC(=O)c1ccc(OC(F)(F)F)cc1)c1cccc2ccccc12 (relative stereo) | 50 | 0.9 | 95%
CC(N[C@@H]1CCCC[C@H]1NC(=O)Oc1ccccc1)c1cccc2ccccc12 (relative stereo) | – | – | 1%
CC(N[C@@H]1CCCC[C@H]1NC(=O)c1cc2ccccc2[nH]1)c1cccc2ccccc12 (relative stereo) | 33 | – | –

SMILES | inhibition [1] [%] | IC50 [2] [µM] | inhibition [3]
CC(N[C@@H]1CCCC[C@H]1NC(=O)c1ccc(Cl)c(Cl)c1)c1cccc2ccccc12 (relative stereo) | 82 | – | 103%
CC(N[C@@H]1CCCC[C@H]1NC(=O)c1ccc(Cl)cc1)c1cccc2ccccc12 (relative stereo) | 90 | – | 106%
CC(N[C@@H]1CCCC[C@H]1NC(=O)c1ccccc1)c1cccc2ccccc12 (relative stereo) | 33 | – | 78%
CC(N[C@@H]1CCCC[C@H]1NC(=O)c1ccccc1C(F)(F)F)c1cccc2ccccc12 (relative stereo) | 36 | – | –
CC(N[C@@H]1CCCC[C@H]1NC(=O)c1ccccc1Cl)c1cccc2ccccc12 (relative stereo) | 19 | – | 68%
CC(N[C@@H]1CCCC[C@H]1NC(=O)c1ccccn1)c1cccc2ccccc12 (relative stereo) | 35 | – | 76%
CC(N[C@@H]1CCCC[C@H]1NS(=O)(=O)c1ccc(Cl)c(Cl)c1)c1cccc2ccccc12 (relative stereo) | – | – | 60%
CC(N[C@@H]1CCCC[C@H]1NS(=O)(=O)c1ccc(Cl)c(Cl)c1Cl)c1cccc2ccccc12 (relative stereo) | – | – | 59%
CC(N[C@@H]1CCCC[C@H]1NS(=O)(=O)c1ccc([N+](=O)[O-])cc1)c1ccc2ccccc2c1 (relative stereo) | 1 | – | 20%
CC(N[C@@H]1CCCC[C@H]1NS(=O)(=O)c1ccc([N+](=O)[O-])cc1)c1cccc2ccccc12 (relative stereo) | – | – | 56%
CC(N[C@@H]1CCCC[C@H]1NS(=O)(=O)c1cccc(C(F)(F)F)c1)c1cccc2ccccc12 (relative stereo) | – | – | 44%
CC(N[C@@H]1CCCC[C@H]1NS(=O)(=O)c1cccc(Cl)c1)c1cccc2ccccc12 (relative stereo) | – | – | 60%
CC(N[C@H]1CCCC[C@@H]1NS(=O)(=O)c1ccc([N+](=O)[O-])cc1)c1ccc(-c2ccccc2)cc1 (relative stereo) | – | – | 7%
COc1ccc(OC)c(S(=O)(=O)N[C@@H]2CCCC[C@H]2NC(C)c2cccc3ccccc23)c1 (relative stereo) | – | – | 0%
O=[N+]([O-])c1ccc(S(=O)(=O)N[C@@H]2CCCC[C@H]2NCc2cccc3ccccc23)cc1 (relative stereo) | 1 | – | 6%
